# Results gathered from unrelated publications.
# Lines come from different studies, so protocols differ.
# Read-out: enzyme activity
# ABL1 Q252H: Tyrosine-protein kinase ABL1 (ABL1, Homo sapiens, UniProt P00519, Q252H)
# ABL1: Tyrosine-protein kinase ABL1 (ABL1, Homo sapiens, UniProt P00519)
Structure (SMILES),target,action,method,concentration,remaining activity
CCCOc1ccc(OC)c(F)c1C(=O)c1ccc(C(=O)N[C@@H]2CNC[C@H]2NC(=O)c2ccc3[nH]ncc3c2)cc1,ABL1 Q252H,inhibitor,,10 µM,76%
COc1cc(Nc2cnc(C#N)c(O[C@H](C)CN(C)C)n2)ncc1-c1cnn(C)c1,ABL1,inhibitor,radiometric,1 µM,83%
CC(C)(O)[C@H]1CC[C@H](Nc2ccc3ncc(-c4cccc(C(F)(F)F)c4)n3n2)CC1,ABL1,inhibitor,,1 µM,69.8%
Cc1cnc(NC2CCOCC2)nc1-n1cnc(C(=O)NC(CN)c2cc(F)cc(Cl)c2)c1 (centres unmarked),ABL1 Q252H,inhibitor,radiometric,1 µM,91%
Cc1[nH]c(/C=C2\C(=O)Nc3ccc(F)cc32)c(C)c1C(=O)N[C@H]1CCN(C(=O)N(C)C)C1,ABL1,inhibitor,,0.1 µM,104%
CC(C)(C)c1nc(-c2cccc(NS(=O)(=O)c3c(F)cccc3F)c2F)c(-c2ccnc(N)n2)s1,ABL1,inhibitor,radiometric,1 µM,94%
Cc1ccc(NC(=O)c2ccc(C)c(C(F)(F)F)c2)cc1C#Cc1nn(C2CCC(O)CC2)c2ncnc(N)c12 (centres unmarked),"Tyrosine-protein kinase ABL1 (ABL1, Homo sapiens, UniProt P00519, M351T)",,,10 µM,0%
Cc1sc(C(=O)NC2COC2)cc1-n1cc(NC(=O)Nc2c(F)cccc2Cl)cn1,ABL1,inhibitor,,10 µM,102%
